# Active and inactive are the calls of the source. No cut-off for these calls is given here.
# Key:
# [1] = target: T1, Multidrug efflux pump subunit AcrB (Escherichia coli (strain K12)) (UniProt P31224); experiment: Inhibition of AcrB in multidrug-resistant Escherichia coli BW25113 assessed as potentiation of erythromycin-induced antibacterial activity by measuring erythromycin MIC at 128 ug/ml by checkerboard titration method (reference value: 64 ug/ml); conditions: dose 128.0 µg/ml
# T1 sequence (whole entry): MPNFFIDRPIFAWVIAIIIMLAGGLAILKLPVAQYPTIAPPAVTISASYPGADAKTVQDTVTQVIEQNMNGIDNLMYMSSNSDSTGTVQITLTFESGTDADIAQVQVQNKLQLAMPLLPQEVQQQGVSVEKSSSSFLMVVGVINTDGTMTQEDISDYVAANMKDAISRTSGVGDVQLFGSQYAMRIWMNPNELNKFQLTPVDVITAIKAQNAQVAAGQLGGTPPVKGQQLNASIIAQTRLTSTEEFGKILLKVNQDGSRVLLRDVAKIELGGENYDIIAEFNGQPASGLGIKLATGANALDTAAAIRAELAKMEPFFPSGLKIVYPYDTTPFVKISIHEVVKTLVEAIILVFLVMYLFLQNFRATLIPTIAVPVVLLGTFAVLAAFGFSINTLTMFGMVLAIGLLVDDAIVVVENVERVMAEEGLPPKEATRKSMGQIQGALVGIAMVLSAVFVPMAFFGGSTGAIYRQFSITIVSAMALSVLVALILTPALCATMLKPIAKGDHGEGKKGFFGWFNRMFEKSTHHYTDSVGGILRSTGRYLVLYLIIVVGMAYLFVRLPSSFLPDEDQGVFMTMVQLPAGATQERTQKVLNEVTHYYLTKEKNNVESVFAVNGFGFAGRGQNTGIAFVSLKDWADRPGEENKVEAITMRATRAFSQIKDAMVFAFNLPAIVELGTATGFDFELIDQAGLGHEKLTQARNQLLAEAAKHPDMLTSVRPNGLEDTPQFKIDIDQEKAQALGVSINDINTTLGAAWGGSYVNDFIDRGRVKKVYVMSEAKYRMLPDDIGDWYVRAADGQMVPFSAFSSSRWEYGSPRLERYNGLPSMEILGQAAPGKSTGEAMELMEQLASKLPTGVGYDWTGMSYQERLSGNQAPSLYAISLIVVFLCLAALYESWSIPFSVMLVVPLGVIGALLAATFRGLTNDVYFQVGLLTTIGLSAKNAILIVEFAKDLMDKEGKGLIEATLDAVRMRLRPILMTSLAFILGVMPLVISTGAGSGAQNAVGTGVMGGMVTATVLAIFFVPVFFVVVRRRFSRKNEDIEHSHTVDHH
# [2] = target: T1, Multidrug efflux pump subunit AcrB (Escherichia coli (strain K12)); experiment: Inhibition of AcrB in multidrug-resistant Escherichia coli BW25113 assessed as potentiation of tetraphenylphosphonium-induced antibacterial activity by measuring tetraphenylphosphonium MIC at 64 ug/ml by checkerboard titration method (reference value: 1024 ug/ml); conditions: dose 64.0 µg/ml
# [3] = target: T1, Multidrug efflux pump subunit AcrB (Escherichia coli (strain K12)); experiment: Inhibition of AcrB in multidrug-resistant Escherichia coli BW25113 assessed as potentiation of chloramphenicol-induced antibacterial activity by measuring chloramphenicol MIC at 32 ug/ml by checkerboard titration method (reference value: 8 ug/ml); conditions: dose 32.0 µg/ml
# [4] = target: T1, Multidrug efflux pump subunit AcrB (Escherichia coli (strain K12)); experiment: Inhibition of AcrB in multidrug-resistant Escherichia coli BW25113 assessed as potentiation of erythromycin-induced antibacterial activity by measuring erythromycin MIC at 64 ug/ml by checkerboard titration method (reference value: 64 ug/ml); conditions: dose 64.0 µg/ml
# [5] = target: T1, Multidrug efflux pump subunit AcrB (Escherichia coli (strain K12)); experiment: Inhibition of AcrB in multidrug-resistant Escherichia coli BW25113 assessed as potentiation of levofloxacin-induced antibacterial activity by measuring levofloxacin MIC at 128 ug/ml by checkerboard titration method (reference value: 0.06 ug/ml); conditions: dose 128.0 µg/ml
# [6] = target: T1, Multidrug efflux pump subunit AcrB (Escherichia coli (strain K12)); experiment: Inhibition of AcrB in multidrug-resistant Escherichia coli BW25113 assessed as potentiation of tetraphenylphosphonium-induced antibacterial activity by measuring tetraphenylphosphonium MIC at 128 ug/ml by checkerboard titration method (reference value: 1024 ug/ml); conditions: dose 128.0 µg/ml
# [7] = target: T1, Multidrug efflux pump subunit AcrB (Escherichia coli (strain K12)); experiment: Inhibition of AcrB in multidrug-resistant Escherichia coli BW25113 assessed as potentiation of erythromycin-induced antibacterial activity by measuring erythromycin MIC at 16 ug/ml by checkerboard titration method (reference value: 64 ug/ml); conditions: dose 16.0 µg/ml
# Cell membrane [8] = experiment: Induction of inner membrane permeabilization in wild type Escherichia coli BW25113 assessed as perturbation of proton motive force at 32 ug/ml measured after 10 mins in presence of CCCP and glucose by Di0C2(3) probe based fluorescence assay; conditions: escherichia coli bw25113, 10 min, dose 32 µg/ml
# Procedure, shortened: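 Cell suspensions were left untreated or exposed to 8-128 µg/mL compound for 10 min. DiOC₂(3) was then added and fluorescence followed to a plateau. Cells were re-energized with 0.5% glucose, and the rise in fluorescence was read as membrane-potential build-up. CCCP was added last to dissipate the potential.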
# [9] = target: T1, Multidrug efflux pump subunit AcrB (Escherichia coli (strain K12)); conditions: Escherichia coli BW25113; dose 8.0 µg/ml
# [10] = target: T1, Multidrug efflux pump subunit AcrB (Escherichia coli (strain K12)); experiment: Inhibition of AcrB in multidrug-resistant Escherichia coli BW25113 assessed as potentiation of levofloxacin-induced antibacterial activity by measuring levofloxacin MIC at 64 ug/ml by checkerboard titration method (reference value: 0.06 ug/ml); conditions: dose 64.0 µg/ml
# Cell membrane [11] = experiment: Induction of outer membrane permeabilization in wild type Escherichia coli BW25113 assessed as increase in nitrocefin hydrolysis at 128 ug/ml in presence of CCCP by spectroscopic analysis; conditions: dose 128 µg/ml
# Procedure, shortened: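 Intact E. coli were treated with 10 μM CCCP to block nitrocefin efflux, then given compound, nothing, or polymyxin B as permeabilizer control. Nitrocefin was added, and hydrolysis by periplasmic β-lactamase was followed as the rise in absorbance at 490 nm. Duplicate experiments were run on different days.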
# [12] = target: T1, Multidrug efflux pump subunit AcrB (Escherichia coli (strain K12)); experiment: Inhibition of AcrB in multidrug-resistant Escherichia coli BW25113 assessed as potentiation of levofloxacin-induced antibacterial activity by measuring levofloxacin MIC at 16 ug/ml by checkerboard titration method (reference value: 0.06 ug/ml); conditions: dose 16.0 µg/ml
# [13] = target: T1, Multidrug efflux pump subunit AcrB (Escherichia coli (strain K12)); experiment: Inhibition of AcrB in Escherichia coli BW25113 assessed as reduction in glucose-induced nile red efflux at 100 uM preincubated for 15 mins followed by nile red addition and incubated for 3 hrs in shaker in presence of CCCP by fluorimetric analysis; conditions: time 3.25 hrs
# Procedure, shortened: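 Wild-type and AcrB-deleted cells were preloaded with Nile Red, with or without compound. Fluorescence was recorded, and efflux was triggered at 100 s with 0.2% glucose. Traces were compared with the deletion-strain level. Triplicate experiments used different cell batches.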
Structure (SMILES),MIC [1],MIC [2],MIC [3],MIC [4],MIC [5],MIC [6],MIC [7],Activity (Cell membrane [8]),MIC [9],MIC [10],Activity (Cell membrane [11]),MIC [12],inhibition [13]
CC1(C)CC(=O)c2ccc(OCCNC3CCCC3)cc2O1,64 µg/mL,512 µg/mL,8 µg/mL,64 µg/mL,0.03 µg/mL,512 µg/mL,64 µg/mL,Not Active,16 µg/mL,0.03 µg/mL,Not Active,0.06 µg/mL,
Cc1ccccc1COc1cccc2c3c(c(-c4nnco4)cc12)CCC(C)(C)O3,16 µg/mL,512 µg/mL,8 µg/mL,32 µg/mL,0.06 µg/mL,256 µg/mL,64 µg/mL,Not Active,16 µg/mL,0.06 µg/mL,,0.06 µg/mL,Active
CC1CN(C(=O)c2cc3c(OCc4ccc(Br)cc4)cccc3c3c2CCC(C)(C)O3)CC(C)O1 (stereo not drawn),32 µg/mL,1020 µg/mL,8 µg/mL,64 µg/mL,0.06 µg/mL,512 µg/mL,64 µg/mL,,16 µg/mL,0.06 µg/mL,Not Active,0.06 µg/mL,Active
C=CC(=O)Nc1ccc(COc2cccc3c4c(c(Cn5cnnn5)cc23)CCC(C)(C)O4)cc1,32 µg/mL,1020 µg/mL,4 µg/mL,32 µg/mL,0.06 µg/mL,1020 µg/mL,64 µg/mL,,16 µg/mL,0.06 µg/mL,,0.06 µg/mL,
CC1(C)CCc2c(Cn3cnnn3)cc3c(OCc4ccc(OC(F)(F)F)cc4)cccc3c2O1,32 µg/mL,1020 µg/mL,8 µg/mL,64 µg/mL,0.06 µg/mL,1020 µg/mL,64 µg/mL,,16 µg/mL,0.06 µg/mL,Not Active,0.06 µg/mL,Active
CC1(C)CCc2c(-c3nnco3)cc3c(OCc4ccc([N+](=O)[O-])cc4)cccc3c2O1,32 µg/mL,1020 µg/mL,8 µg/mL,32 µg/mL,0.06 µg/mL,1020 µg/mL,64 µg/mL,,16 µg/mL,0.06 µg/mL,,0.06 µg/mL,Active
CC1(C)CCc2c(Cn3cnnn3)cc3c(OCc4ccccc4)cccc3c2O1,64 µg/mL,1020 µg/mL,8 µg/mL,64 µg/mL,0.03 µg/mL,1020 µg/mL,64 µg/mL,,16 µg/mL,0.06 µg/mL,,0.06 µg/mL,Active
CNC(=O)c1ccc(COc2cccc3c4c(c(Cn5cnnn5)cc23)CCC(C)(C)O4)cc1,32 µg/mL,1020 µg/mL,8 µg/mL,64 µg/mL,0.06 µg/mL,1020 µg/mL,64 µg/mL,,16 µg/mL,0.06 µg/mL,,0.06 µg/mL,
CC1(C)CCc2c(C(=O)O)cc3c(OCc4ccccc4)cccc3c2O1,32 µg/mL,256 µg/mL,8 µg/mL,64 µg/mL,0.01 µg/mL,64 µg/mL,64 µg/mL,Active,16 µg/mL,0.01 µg/mL,Not Active,0.06 µg/mL,Active
CC1(C)CCc2c(-c3nnco3)cc3c(OCc4ccc(C#N)cc4)cccc3c2O1,32 µg/mL,512 µg/mL,4 µg/mL,64 µg/mL,0.06 µg/mL,512 µg/mL,64 µg/mL,,16 µg/mL,0.06 µg/mL,Not Active,0.06 µg/mL,
COc1cccc(COc2cccc3c4c(c(C(=O)O)cc23)CCC(C)(C)O4)c1,16 µg/mL,512 µg/mL,8 µg/mL,32 µg/mL,0.06 µg/mL,256 µg/mL,64 µg/mL,Not Active,16 µg/mL,0.06 µg/mL,Not Active,0.06 µg/mL,Active
CC1(C)CCc2c(-c3nnco3)cc3c(OCc4ccccc4)cccc3c2O1,16 µg/mL,512 µg/mL,4 µg/mL,32 µg/mL,0.06 µg/mL,128 µg/mL,64 µg/mL,Not Active,16 µg/mL,0.06 µg/mL,Not Active,0.06 µg/mL,Active
COc1cccc(COc2cccc3c4c(c(-c5nnco5)cc23)CCC(C)(C)O4)c1,32 µg/mL,512 µg/mL,8 µg/mL,64 µg/mL,0.06 µg/mL,512 µg/mL,64 µg/mL,,16 µg/mL,0.06 µg/mL,Not Active,0.06 µg/mL,
COc1cccc(COc2cccc3c4c(c(C(=O)N5CCOCC5)cc23)CCC(C)(C)O4)c1,16 µg/mL,256 µg/mL,4 µg/mL,32 µg/mL,0.06 µg/mL,128 µg/mL,64 µg/mL,Not Active,16 µg/mL,0.06 µg/mL,Not Active,0.06 µg/mL,
CC1(C)CC(=O)c2ccc(OCC(=O)Nc3ccc(C#N)c(C(F)(F)F)c3)cc2O1,,256 µg/mL,8 µg/mL,64 µg/mL,,,64 µg/mL,Not Active,16 µg/mL,0.06 µg/mL,,0.06 µg/mL,
CC1(C)CCc2c(Cn3cnnn3)cc3c(OCc4ccc([N+](=O)[O-])cc4)cccc3c2O1,64 µg/mL,1020 µg/mL,8 µg/mL,64 µg/mL,0.06 µg/mL,512 µg/mL,64 µg/mL,,16 µg/mL,0.06 µg/mL,Not Active,0.06 µg/mL,Active

# From ChEMBL document CHEMBL4732114, “Design and structural optimization of novel 2H-benzo[h]chromene derivatives that target AcrB and reverse bacterial multidrug resistance” (Eur J Med Chem, 2021)
